# Compound activity (PubChem)
# In the library only some 2.2% were active in any assay of this set; here they are far more common.
# CFTR F508del cor: CFTR F508del correction in bronchial cells | actives 0.36% (n = 350,000) | activity (quench increase), % at 7.58 µM | AID 720511 | CFBE cells, YFP halide quenching; stimulated with forskolin plus potentiator P3; % fluorescence drop versus neutral controls;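 active = mean added fluorescence quench of at least 8% versus neutral control, with both replicates also reaching 8%; inconclusive = only one of the mean or replicate conditions met; inactive = mean below 8% and not both replicates reaching 8%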;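 note: cells transiently co-express mutant CFTR-F508del with the halide-sensitive YFP; corrector assay measuring rescue of mutant channel to the surface after 24 h compound exposure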
# S100A4 MyoIIA: blocks human S100A4 binding to myosin IIA peptide. S100A4/TAMRA-MyoIIA peptide fluorescence polarization. inhibition, % at 10.7 µM. actives 0.14% (n = 360,000);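 active = mean inhibition of at least 70% across replicates, with every replicate also reaching that level; inconclusive = mean inhibition reaches 70% but some replicates fall short; inactive = mean inhibition below 70%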
# Target sequence (P26447 whole entry, looked up): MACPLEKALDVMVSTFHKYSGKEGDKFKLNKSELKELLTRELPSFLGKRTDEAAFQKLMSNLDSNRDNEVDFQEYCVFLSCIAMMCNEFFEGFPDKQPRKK
#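 System – human S100A4 monomer protein, biochemical binding assay · Buffer or medium – Calcium-containing HEPES buffer, pH 7.2 · Timing – 5 min between mix addition and reading · Also added – TAMRA-labelled myosin IIA heavy-chain peptide probe, 5 nM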
# dFosB act: activators of mouse delta FosB homodimer; activation, % at 25 µM; actives 0.99% (n = 340,000); AID 493131; purified delta FosB, TAMRA-CDK5 oligo fluorescence polarization; percent of positive-control signal above neutral wells; P13346;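 active = mean activation above about 17%, with every replicate also reaching it, limit read from the data, passing the limit was not always enough; inconclusive = only one of the two conditions met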
# Target sequence (P13346 whole entry, looked up): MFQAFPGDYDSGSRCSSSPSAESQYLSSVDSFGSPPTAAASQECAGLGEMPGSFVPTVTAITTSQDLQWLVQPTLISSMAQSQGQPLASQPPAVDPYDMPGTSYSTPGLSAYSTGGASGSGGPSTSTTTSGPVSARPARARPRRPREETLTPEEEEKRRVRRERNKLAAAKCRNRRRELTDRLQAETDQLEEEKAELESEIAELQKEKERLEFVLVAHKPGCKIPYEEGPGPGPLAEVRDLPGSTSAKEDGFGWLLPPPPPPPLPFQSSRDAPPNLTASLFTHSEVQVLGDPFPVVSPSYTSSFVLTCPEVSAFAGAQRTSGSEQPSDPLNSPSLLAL
# FGF22 binding: FGF22 (human) thermal shift binding; Q9HCT0; recombinant FGF22 thermal shift, SYPRO orange fluorescence; percent of sucrose octasulfate shift, DMSO zero; activity (Tm shift, normalised), % at 9.99 µM; actives 1.5% (n = 340,000); AID 651658;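 active = mean Tm shift, scaled 0 neutral to 100 positive control, at about 1.3% or above, every replicate too, limit read from the data; inconclusive = no clear call, values can overlap the other calls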
# Target sequence (Q9HCT0 whole entry, looked up): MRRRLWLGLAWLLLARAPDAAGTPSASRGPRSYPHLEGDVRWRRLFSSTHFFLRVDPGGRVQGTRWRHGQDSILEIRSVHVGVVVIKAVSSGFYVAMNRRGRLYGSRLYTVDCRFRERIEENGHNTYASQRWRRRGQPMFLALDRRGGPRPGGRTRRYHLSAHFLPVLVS
# * = called active by the depositor; ? = inconclusive; . = no result shown.
SMILES,CFTR F508del cor,S100A4 MyoIIA,dFosB act,FGF22 binding
CC(=O)OCC(=O)Nc1ccc(Br)c(C)c1,1.2,-3.5,4.7,43.2*
COc1ccccc1C#Cc1ccc([C@H]2[C@@H](C#N)N(C(=O)C3CCC3)[C@H]2CO)cc1,-1.1,1.9,.,-0.2
CCC(=O)N[C@@H]1CC[C@H](CCNC(=O)Nc2ccc(C(F)(F)F)cc2)O[C@H]1CO,0.2,92.3*,.,-0.4
CCC(=O)N[C@@H]1CC[C@H](CCNC(=O)Nc2ccc(C(F)(F)F)cc2)O[C@@H]1CO,-4.9,9.1,.,-0.1
C[C@H](CO)N1C[C@H](C)[C@H](CN(C)C)Oc2ccc(NS(=O)(=O)c3ccccc3)cc2C1=O,-2.3,-2.7,.,.
Cc1ccc(S(=O)(=O)Nc2cccc3c2O[C@@H](CN(C)CC2CCCCC2)[C@@H](C)CN([C@@H](C)CO)C3=O)cc1,-0.7,10.3,.,-0.2
O=C(O)Cc1sc(Nc2ccc(Cl)cc2)nc1-c1cccs1,-1.4,-58.3,-15.2,1.4*
CNC[C@@H]1OCCCC[C@H](C)Oc2ccc(NC(=O)CCC(F)(F)F)cc2C(=O)N([C@@H](C)CO)C[C@H]1C,-0.8,-8.4,.,0.0
N#Cc1c(-c2ccccc2)nc(SCC(=O)Nc2ccccc2F)[nH]c1=O,.,-0.6,1.6,1.9*
COCC#Cc1ccc2c(c1)O[C@@H](CN(C)C(=O)C1CC1)[C@@H](C)CN([C@H](C)CO)S2(=O)=O,0.6,-6.2,.,0.1
C=C(C)c1cccc(C(C)(C)NC(=O)Nc2ccc(OC)cc2)c1,-3.4,9.2,-1.7,43.4*
CN1C(=O)c2cc(NC(=O)Nc3ccc(Cl)cc3)ccc2OC[C@H]2O[C@H](CC(=O)NCCN3CCCCC3)CC[C@H]21,4.2,-5.8,.,-0.1
Cc1sc2nc(CSCC(=O)Nc3cc(F)ccc3F)[nH]c(=O)c2c1C,-0.5,-6.7,-14.9,0.5
C[C@H]1CN([C@@H](C)CO)C(=O)c2cc(C#CC(C)(C)O)cnc2O[C@H]1CN(C)C(=O)C1CCC1,-6.1,-1.2,.,0.0
C[C@H](CO)N1C[C@H](C)[C@H](CN(C)C(=O)C2CCCCC2)Oc2cc(C#CC3CC3)ccc2S1(=O)=O,-1.6,.,.,.
Cc1nn(CC2CC2)c(=O)n1-c1ccc(Oc2ccccc2)cc1,-0.8,-10.3,-2.5,43.2*
O=C(Cc1sc(-c2ccccc2Cl)nc1-c1ccccc1)Nc1ccccc1,.,.,-34.8,.
CCCNC(=O)C[C@@H]1CC[C@H]2[C@H](COc3ccc(NC(=O)c4cccc(Cl)c4)cc3C(=O)N2C)O1,-0.6,.,.,.
COc1ccc(S(=O)(=O)N2CCCC2CNC(=O)C(=O)NCc2ccc3c(c2)OCO3)cc1 (configuration not stated),2.4,1.9,-7.8,0.3
O=S(=O)(Nc1nc2ccccc2nc1OCC(F)(F)F)c1cccs1,-0.8,-0.1,-3.2,45.1*
Cc1cc(Nc2ccc3c(c2)OCCO3)c2ccccc2n1,1.4,1.0,7.5,0.1
O=C(/C=C/c1ccc2c(c1)OCO2)Nc1nc2ccccc2s1,.,.,19.2*,.
N#CC1=C(N)OC2=C(CCc3ccccc32)C1c1ccccc1Cl (configuration not stated),10.5*,-5.6,-3.5,0.0
Cc1ccc(C(=O)N/N=C/c2cc(Br)ccc2O)cn1,12.0*,0.0,-8.5,-0.1
Oc1ccc2ccccc2c1/C=C/c1ccc2c(Br)cc(Br)c(O)c2n1,13.3*,-10.8,-3.4,0.0
SMILES,CFTR F508del cor,S100A4 MyoIIA,dFosB act,FGF22 binding
O=C(CCc1ccccc1)OCC(=O)c1ccc(Br)cc1,1.4,-11.4,-4.9,43.3*
CO[C@@H]1CN(C)C(=O)c2cc(NC(C)=O)ccc2OC[C@@H](C)N(CCC(F)(F)F)C[C@H]1C,0.9,-2.3,.,0.0
COc1ccc(CNC(=O)COc2ccc(S(=O)(=O)N3CCOCC3)cc2)cc1,-1.8,-3.0,-3.8,-0.1
CN1CCN(c2ccc(S(=O)(=O)N3CCCCC3)cc2NC(=O)/C=C/c2ccc(Cl)c([N+](=O)[O-])c2)CC1,0.5,-2.8,52.5*,-0.9
CN(C(=O)Nc1ccccc1)C1CCCCC1,-2.4,3.5,-1.3,0.0
NC(=NCCc1ccccc1)NS(=O)(=O)c1cccs1,3.1,-2.1,3.2,43.0*
COc1ccccc1C#Cc1ccc([C@H]2[C@@H](CO)N3CCCCN(C(=O)C4CC4)C[C@@H]23)cc1,-0.7,37.5,.,-0.7
N#CCCN(C(=O)COC(=O)c1ccc2c(c1)OCO2)c1ccccc1,0.2,1.6,-1.3,-0.2
CN(C)C(=O)c1ccc(-c2cccc(-c3nc(C(=O)NC4CCC4)cc4c3[C@H](CCO)N([S@@](=O)C(C)(C)C)C4)c2)cc1,0.4,-14.4,.,-0.2
Cc1cccc(NC(=S)N/N=C/c2cccc(O)c2)c1C,10.6*,3.4,-11.2,0.1
Cc1c(N=N/C(C(=O)Nc2ccccc2)=C(/O)c2ccccc2)c(=O)n(-c2ccccc2)n1C,-6.2,-3.2,-3.8,0.2
O=C(COc1ccc(S(=O)(=O)N2CCOCC2)cc1)NCCc1ccc(Cl)cc1,-2.2,-1.8,.,42.9*
COC(=O)c1sc2ncccc2c1OCc1cccc(Cl)c1,.,.,-18.5,.
C[C@@H](CO)NC(=O)c1nc[nH]c1C(=O)N[C@H](C)c1ccccc1,-3.0,-4.9,.,43.2*
COc1cc(C(=O)c2ccc3c(c2)OCO3)cc(OC)c1OC,2.0,-1.6,-4.0,-0.1
O=C(Nc1cccc(F)c1)N1CCCCN2[C@@H](CO)[C@H](c3ccc(C#Cc4ccccc4)cc3)[C@@H]2C1,8.9*,8.5,.,-0.8
O=C(c1cccc(S(=O)(=O)N2CCOCC2)c1)N1CCCC(C(F)(F)F)C1 (configuration not stated),10.1*,-2.8,-2.8,0.0
CC(=O)Nc1cccc(NC(=O)c2ccc(COc3ccccc3)cc2)c1,-1.7,-2.7,3.7,42.9*
Cn1cc(CN2CCC(C(=O)N3CCCC3)CC2)c(-c2ccccc2F)n1,2.5,-4.7,-7.0,43.0*
C[C@@H]1CCCCO[C@H](CN(C)Cc2ccccc2)[C@H](C)CN([C@H](C)CO)C(=O)c2cc(NC(=O)Nc3ccc(F)cc3)ccc2O1,1.9,1.4,.,0.3
O=C(CN1CCC(NC(=O)c2ccccc2F)CC1)Nc1ccc2c(c1)OCCO2,-1.5,-2.0,0.7,43.4*
C[C@H](CO)N1C[C@H](C)[C@@H](CN(C)Cc2ccncc2)Oc2ncc(C#CC3CCCC3)cc2C1=O,3.8,5.8,.,-0.3
OC[C@@H]1[C@@H](c2ccc(-c3cccnc3)cc2)[C@H]2CN(CC3CCOCC3)CCCCN12,0.8,7.2,.,-0.2
CC=Cc1ccc2n(c1=O)C[C@@H]1[C@@H](CO)[C@H](C(=O)NC3CCC3)N(S(C)(=O)=O)[C@H]21 (mixture of isomers),-1.6,6.1,.,-0.1
CN(C)C(/C=C/Nc1ccc(Br)cc1)=C(C#N)C#N,-0.4,-0.5,-1.4,43.0*
C[C@H](CO)N1C[C@H](C)[C@H](CN(C)C(=O)Nc2ccc(F)cc2)Oc2ncc(C#CC3CC3)cc2C1=O,1.0,4.1,.,0.0
Clc1ccc2nc3c4ccccc4cnn3c2c1,-3.1,2.0,-46.6,42.9*
CN(C)CC(=O)N1CC2(C1)[C@H](c1ccccc1)[C@@H](CO)N2S(C)(=O)=O,0.1,-2.4,.,0.9
COc1cc(/C=C/C(=O)Nc2cccc(S(=O)(=O)N3CCOCC3)c2)ccc1OCC#N,6.0,2.8,-13.3,4.1*
